Experimental data: ChEMBL document CHEMBL4145448, “Broad activity of diphenyleneiodonium analogues against Mycobacterium tuberculosis, malaria parasites and bacterial pathogens” (Eur J Med Chem, 2018)

What was measured:
[1] = tested on: Plasmodium falciparum; experiment: Growth inhibition of CQ-sensitive GFP-fused Plasmodium falciparum D10 after 90 hrs by ethidium bromide staining based flow cytometry; format: functional, organism-based; details: D10, 90 h
Procedure, shortened: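 Parasites cultured in human O+ erythrocytes in RPMI-HEPES pH 7.4 with hypoxanthine, NaHCO3, gentamicin and 0.5% Albumax II under 1% O2/4% CO2 at 37 °C. Synchronised to rings with heparin plus sorbitol. Set up at 1% parasitaemia and 1% haematocrit with 10x compound added. Cultured 90 h to next-cycle trophozoites. Stained with 10 µg/mL ethidium bromide for 1 h, washed, parasitaemia counted by flow cytometry with GFP gating.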

[2] = tested on: Pseudomonas aeruginosa; experiment: Antibacterial activity against Pseudomonas aeruginosa ATCC 27853 after 18 hrs by broth microdilution method; format: functional; details: ATCC 27853, 18 h
Procedure, shortened: (§1)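 Broth microdilution per CLSI in cation-adjusted Mueller-Hinton broth. 100 µL inoculum (~10^6 cfu/mL in CaMHB) mixed with 100 µL CaMHB containing compound, 0 to 128 µM. Incubated 18 h at 37 °C. MIC taken as the lowest concentration with no visible growth. Polymyxin B served as positive control. Isolates were stored at -80 °C in tryptone soy broth with 20% glycerol.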

[3] = tested on: Pseudomonas aeruginosa; experiment: Antibacterial activity against Pseudomonas aeruginosa isolate 912 after 18 hrs by broth microdilution method; format: functional; details: isolate 912, 18 h; procedure, shortened: as §1
[4] = tested on: Pseudomonas aeruginosa; experiment: Antibacterial activity against Pseudomonas aeruginosa isolate 19147nm after 18 hrs by broth microdilution method; format: functional; procedure, shortened: as §1
[5] = tested on: Pseudomonas aeruginosa; experiment: Antibacterial activity against Pseudomonas aeruginosa isolate M146201 after 18 hrs by broth microdilution method; format: functional; details: isolate M146201, 18 h; procedure, shortened: as §1
[6] = tested on: Acinetobacter baumannii; experiment: Antibacterial activity against Acinetobacter baumannii ATCC 19606 after 18 hrs by broth microdilution method; format: functional; details: ATCC 19606 = CIP 70.34 = JCM 6841, 18 h; procedure, shortened: as §1
[7] = tested on: Acinetobacter baumannii; experiment: Antibacterial activity against Acinetobacter baumannii ATCC 17978 after 18 hrs by broth microdilution method; format: functional; details: ATCC 17978, 18 h; procedure, shortened: as §1
[8] = tested on: Acinetobacter baumannii; experiment: Antibacterial activity against Acinetobacter baumannii ATCC 19606 col10 after 18 hrs by broth microdilution method; format: functional; details: ATCC 19606 = CIP 70.34 = JCM 6841 col10, 18 h; procedure, shortened: as §1
[9] = tested on: Acinetobacter baumannii; experiment: Antibacterial activity against Acinetobacter baumannii isolate 07AC-336 after 18 hrs by broth microdilution method; format: functional; details: isolate 07AC-336, 18 h; procedure, shortened: as §1
[10] = tested on: Acinetobacter baumannii; experiment: Antibacterial activity against Acinetobacter baumannii ATCC 17978 col10 after 18 hrs by broth microdilution method; format: functional; details: ATCC 17978 col10, 18 h; procedure, shortened: as §1
[11] = tested on: Klebsiella pneumoniae; experiment: Antibacterial activity against Klebsiella pneumoniae isolate M320445 after 18 hrs by broth microdilution method; format: functional; details: isolate M320445, 18 h; procedure, shortened: as §1
[12] = tested on: Klebsiella pneumoniae; experiment: Antibacterial activity against Klebsiella pneumoniae isolate 1 after 18 hrs by broth microdilution method; format: functional; details: isolate 1, 18 h; procedure, shortened: as §1
[13] = tested on: Klebsiella pneumoniae; experiment: Antibacterial activity against Klebsiella pneumoniae isolate 248-33-D after 18 hrs by broth microdilution method; format: functional; procedure, shortened: as §1
[14] = tested on: Escherichia coli; experiment: Antibacterial activity against Escherichia coli N2381 after 18 hrs by broth microdilution method; format: functional; details: N2381, 18 h; procedure, shortened: as §1
[15] = tested on: Escherichia coli; experiment: Antibacterial activity against Escherichia coli N11281 after 18 hrs by broth microdilution method; format: functional; details: N11281, 18 h; procedure, shortened: as §1
[16] = Selectivity index, ratio of CC50 for human HepG2 cells in presence of 1% FBS to MIC for Pseudomonas aeruginosa isolate 912; format: toxicity; details: read-out: Selectivity Index
Procedure, shortened: (§2)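 Selectivity index is CC50 (1% FBS) divided by MIC. […] They then got compound at 300 to 0.14 µM (3-fold steps) for 24 h at 37 °C, 5% CO2. Resazurin (10 µM, 2 h) was read at ex/em 560/590 in duplicate wells. For MIC, CLSI broth microdilution was run in CaMHB with ~10^6 cfu/mL inoculum and 0–128 µM compound.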

[17] = Selectivity index, ratio of CC50 for human HepG2 cells in presence of 1% FBS to MIC for Pseudomonas aeruginosa isolate 18878B klon 1; format: toxicity; details: read-out: Selectivity Index; procedure, shortened: as §2
[18] = Selectivity index, ratio of CC50 for human HepG2 cells in presence of 1% FBS to MIC for Pseudomonas aeruginosa isolate M146201; format: toxicity; details: read-out: Selectivity Index; procedure, shortened: as §2
[19] = Selectivity index, ratio of CC50 for human HepG2 cells in presence of 1% FBS to MIC for Acinetobacter baumannii ATCC 19606; format: toxicity; details: read-out: Selectivity Index
[20] = Selectivity index, ratio of CC50 for human HepG2 cells in presence of 1% FBS to MIC for Acinetobacter baumannii ATCC 19606 col10; format: toxicity; details: read-out: Selectivity Index
[21] = Selectivity index, ratio of CC50 for human HepG2 cells in presence of 1% FBS to MIC for Acinetobacter baumannii isolate 07AC-336; format: toxicity; details: read-out: Selectivity Index
[22] = Selectivity index, ratio of CC50 for human HepG2 cells in presence of 1% FBS to MIC for Klebsiella pneumoniae ATCC 13883; format: toxicity; details: read-out: Selectivity Index
[23] = Selectivity index, ratio of CC50 for human HepG2 cells in presence of 1% FBS to MIC for Klebsiella pneumoniae isolate 1; format: toxicity; details: read-out: Selectivity Index
[24] = Selectivity index, ratio of CC50 for human HepG2 cells in presence of 1% FBS to MIC for methicillin-resistant Staphylococcus aureus ATCC 43300; format: toxicity; details: read-out: Selectivity Index; procedure, shortened: as §2
[25] = Selectivity index, ratio of CC50 for human HepG2 cells in presence of 1% FBS to MIC for Klebsiella pneumoniae isolate 248-33-D; format: toxicity; details: read-out: Selectivity Index
[26] = Selectivity index, ratio of CC50 for human HepG2 cells in presence of 1% FBS to MIC for vancomycin-resistant Staphylococcus aureus ATCC 700699; format: toxicity; details: read-out: Selectivity Index; procedure, shortened: as §2
[27] = tested on: Mycobacterium tuberculosis; experiment: Antimycobacterial activity against Mycobacterium tuberculosis H37Rv ATCC 25618 after 7 days by resazurin dye based assay; format: functional; details: H37Rv ATCC 25618, 168 h
Procedure, shortened: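 H37Rv grown at 37 °C in 7H9 with 10% ADC, 0.5% glycerol and 0.02% tyloxapol. Compounds serially diluted in water, 0 to 10 µM, in triplicate. Culture adjusted to OD600 0.001 and incubated 7 days at 37 °C. Resazurin (0.05% w/v) added for 4-24 h and fluorescence read at 590 nm. MIC is the lowest concentration giving complete growth inhibition versus untreated. Rifampicin served as control.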

[28] = Selectivity index, ratio of CC50 for human HepG2 cells in presence of 1% FBS to MIC for Mycobacterium tuberculosis H37Rv ATCC 25618; format: toxicity; details: read-out: Selectivity Index
[29] = Selectivity index, ratio of CC50 for human HepG2 cells in presence of 1% FBS to IC50 for CQ-sensitive GFP-fused Plasmodium falciparum D10; format: toxicity; details: read-out: Ratio IC50
[30] = Cytotoxicity against human HepG2 cells after 24 hrs in presence of 1% FBS by resazurin dye based assay; format: cell-based
Procedure, shortened: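 HepG2 cells seeded at 4000/well in DMEM with 1% FBS and allowed to attach for 24 h at 37 °C, 5% CO2. Compounds added from 300 to 0.14 µM in 3-fold steps and incubated 24 h. 10 µM resazurin added for 2 h, fluorescence read at ex/em 560/590. Percent viability computed relative to untreated and negative controls, duplicate wells.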

SMILES | IC50 [1] [nM] | MIC [2] [µM] | MIC [3] [µM] | MIC [4] [µM] | MIC [5] [µM] | MIC [6] [µM] | MIC [7] [µM] | MIC [8] [µM] | MIC [9] [µM] | MIC [10] [µM] | MIC [11] [µM] | MIC [12] [µM] | MIC [13] [µM] | MIC [14] [µM] | MIC [15] [µM] | selectivity ratio [16] | selectivity ratio [17] | selectivity ratio [18] | selectivity ratio [19] | selectivity ratio [20] | also measured
c1ccc2c(c1)[I+]c1ccccc1-2 | 130 | 75 | 4.7 | 2.3 | 9.3 | 9.3 | 2.3 | 4.7 | 19 | 0.58 | 37 | 75 | 37 | 37 | 37 | 6.3 | 6.3 | 3.1 | 3.1 | 6.3 | selectivity ratio [21]: 1.6; selectivity ratio [22]: 0.78; selectivity ratio [23]: 0.78; selectivity ratio [24]: 6.3; selectivity ratio [25]: 0.78; selectivity ratio [26]: 1.6; MIC [27]: 0.3 µM; selectivity ratio [28]: 96; selectivity ratio [29]: 221; CC50 at 24 h [30]: 29200 nM
N#Cc1ccc2c(c1)-c1ccccc1[I+]2 | 40 | 71 | 8.8 | 4.4 | 8.8 | 18 | 4.4 | 2.2 | 71 | 2.2 | 71 | > 71 | 71 | 71 | 71 | 2.5 | 2.5 | 2.5 | 0.13 | 10 | selectivity ratio [21]: 0.32; selectivity ratio [22]: 0.63; selectivity ratio [23]: > 0.32; selectivity ratio [24]: 20; selectivity ratio [25]: 0.32; selectivity ratio [26]: 2.5; MIC [27]: 0.29 µM; selectivity ratio [28]: 78; selectivity ratio [29]: 531; CC50 at 24 h [30]: 22300 nM
COc1cccc2c1-c1ccccc1[I+]2 | 170 | > 70 | 70 | 70 | > 70 | 35 | 35 | 17 | 70 | 35 | 70 | > 70 | > 70 | 70 | > 70 | 0.55 | 0.55 | > 0.55 | 1.1 | 2.2 | selectivity ratio [21]: 0.55; selectivity ratio [22]: > 0.55; selectivity ratio [23]: > 0.55; selectivity ratio [24]: 1.1; selectivity ratio [25]: > 0.55; selectivity ratio [26]: 1.1; MIC [27]: 4.4 µM; selectivity ratio [28]: 8.8; selectivity ratio [29]: 225; CC50 at 24 h [30]: 38300 nM
Cc1ccc2c(c1)[I+]c1ccccc1-2.O=S(=O)([O-])C(F)(F)F | 230 | 72 | 4.5 | 4.5 | 36 | 9.1 | 4.5 | 4.5 | 18 | 1.1 | 36 | 72 | 72 | 72 | 36 | 0.81 | 0.81 | 0.11 | 0.41 | 0.81 | selectivity ratio [21]: 0.21; selectivity ratio [22]: 0.05; selectivity ratio [23]: 0.05; selectivity ratio [24]: 0.81; selectivity ratio [25]: 0.05; selectivity ratio [26]: 0.398; MIC [27]: 0.57 µM; selectivity ratio [28]: 6.4; selectivity ratio [29]: 15.8; CC50 at 24 h [30]: 3600 nM
